How the values were obtained:
Schistosoma mansoni [1] = experiment: Antiparasitic activity against schistosomula stage of Schistosoma mansoni assessed as parasite viability at 20 uM after 48 hrs by Alamar Blue assay relative to control; assay type: functional
Summary of the method: (§1)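 Mechanically transformed S. mansoni schistosomula, 100 per well, in Medium 199 with 10% FCS, penicillin, streptomycin and rifampicin, held 3 h at 37°C/5% CO2 before use. […] Resazurin added at 48 h; fluorescence (ex 530/em 590 nm) read 24 h later, corrected for drug-medium background. Ethanol-killed larvae as dead control. Triplicate wells, two biological replicates.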

[2] = biological target: T1, Protein deacetylase HDAC6 (Homo sapiens, UniProt Q9UBN7); experiment: Inhibition of recombinant human HDAC6 using Cbz-(Ac)Lys-AMC as substrate preincubated for 90 mins followed by trypsin addition measured after 20 mins by fluorescence assay; settings: read-out: IC50
T1 sequence (Q9UBN7 whole entry): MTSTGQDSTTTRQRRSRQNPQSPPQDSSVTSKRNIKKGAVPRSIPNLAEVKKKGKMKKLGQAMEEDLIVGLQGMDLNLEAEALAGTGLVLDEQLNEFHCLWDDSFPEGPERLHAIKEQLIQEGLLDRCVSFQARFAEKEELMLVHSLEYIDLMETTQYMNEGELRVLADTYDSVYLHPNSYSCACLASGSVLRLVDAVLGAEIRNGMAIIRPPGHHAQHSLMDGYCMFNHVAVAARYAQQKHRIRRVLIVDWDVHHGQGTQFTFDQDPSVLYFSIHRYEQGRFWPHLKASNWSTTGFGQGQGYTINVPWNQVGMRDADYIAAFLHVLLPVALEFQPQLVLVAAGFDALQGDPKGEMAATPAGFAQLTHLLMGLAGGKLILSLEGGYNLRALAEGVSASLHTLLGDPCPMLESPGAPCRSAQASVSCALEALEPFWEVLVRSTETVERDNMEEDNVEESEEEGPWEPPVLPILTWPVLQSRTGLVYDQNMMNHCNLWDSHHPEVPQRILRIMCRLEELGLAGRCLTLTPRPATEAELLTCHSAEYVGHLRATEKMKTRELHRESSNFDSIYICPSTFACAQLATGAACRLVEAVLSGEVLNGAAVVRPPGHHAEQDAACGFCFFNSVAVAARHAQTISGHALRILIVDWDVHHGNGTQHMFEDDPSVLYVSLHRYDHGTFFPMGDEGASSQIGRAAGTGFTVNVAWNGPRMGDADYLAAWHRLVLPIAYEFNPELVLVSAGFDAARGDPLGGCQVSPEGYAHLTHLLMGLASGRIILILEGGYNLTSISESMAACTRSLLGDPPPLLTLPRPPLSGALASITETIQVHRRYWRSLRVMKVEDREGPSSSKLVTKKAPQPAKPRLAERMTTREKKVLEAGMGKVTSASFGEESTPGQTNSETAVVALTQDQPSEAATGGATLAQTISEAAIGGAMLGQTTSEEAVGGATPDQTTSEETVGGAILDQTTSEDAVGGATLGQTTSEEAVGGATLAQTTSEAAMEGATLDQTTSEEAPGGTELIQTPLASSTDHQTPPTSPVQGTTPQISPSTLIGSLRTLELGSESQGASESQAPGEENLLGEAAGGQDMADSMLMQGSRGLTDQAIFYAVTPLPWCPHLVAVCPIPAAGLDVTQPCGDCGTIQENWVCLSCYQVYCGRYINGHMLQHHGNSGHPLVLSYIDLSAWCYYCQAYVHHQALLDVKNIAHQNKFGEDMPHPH

Schistosoma mansoni [3] = experiment: Antiparasitic activity against schistosomula stage of Schistosoma mansoni assessed as parasite viability at 10 uM after 48 hrs by Alamar Blue assay relative to control; assay type: functional; summary of the method: as §1
Histone deacetylase 1 [4] = biological target: T2, Histone deacetylase 1 (Homo sapiens, UniProt Q13547); experiment: Inhibition of recombinant human HDAC1 using Cbz-(Ac)Lys-AMC as substrate preincubated for 90 mins followed by trypsin addition measured after 20 mins by fluorescence assay; settings: read-out: IC50
[5] = Cytotoxicity against HEK293 cells assessed as cell viability at 50 uM after 24 hrs by Alamar Blue assay relative to control; assay type: cell-based; settings: human, read-out: Activity
Summary of the method: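 AlamarBlue added after 24 h, incubated a further 21 h; resorufin fluorescence ex 560/em 590 nm. Triplicates; viability relative to untreated cells; daunorubicin positive control.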

Histone deacetylase 8 [6] = biological target: T3, Histone deacetylase 8 (Schistosoma mansoni, UniProt A5H660); experiment: Inhibition of recombinant Schistosoma mansoni HDAC8 expressed in Escherichia coli using Fluor de Lys as substrate preincubated for 90 mins followed by BML-KI176 addition measured after 45 mins by fluorescence assay; settings: read-out: IC50
T3 sequence (A5H660 whole entry): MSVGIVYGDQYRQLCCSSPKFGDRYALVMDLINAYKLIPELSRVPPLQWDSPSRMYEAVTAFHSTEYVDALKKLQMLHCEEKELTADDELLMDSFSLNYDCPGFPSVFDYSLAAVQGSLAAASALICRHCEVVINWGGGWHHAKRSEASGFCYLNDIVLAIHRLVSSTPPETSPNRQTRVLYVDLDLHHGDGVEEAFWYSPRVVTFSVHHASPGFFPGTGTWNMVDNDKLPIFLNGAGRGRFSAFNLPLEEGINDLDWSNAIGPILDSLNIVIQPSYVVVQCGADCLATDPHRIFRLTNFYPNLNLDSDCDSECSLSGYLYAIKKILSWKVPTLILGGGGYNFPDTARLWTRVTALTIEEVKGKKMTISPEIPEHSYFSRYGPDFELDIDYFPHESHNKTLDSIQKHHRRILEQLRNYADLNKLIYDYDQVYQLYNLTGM
Summary of the method: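 smHDAC8 produced in E. coli. Fluor de Lys kit: compound, Fluor de Lys-HDAC8 substrate (50 µM) and enzyme incubated 90 min at 37°C, then Developer II for 45 min at 30°C. Reaction stopped with trichostatin A (2 µM). Fluorescence read at ex 390/em 460 nm. IC50 given as mean ± S.E.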

Histone deacetylase 8 [7] = biological target: T4, Histone deacetylase 8 (Homo sapiens, UniProt Q9BY41); experiment: Inhibition of recombinant human HDAC8 using Fluor de Lys as substrate preincubated for 90 mins followed by BML-KI176 addition measured after 45 mins by fluorescence assay; settings: read-out: IC50
T4 sequence (Q9BY41 whole entry): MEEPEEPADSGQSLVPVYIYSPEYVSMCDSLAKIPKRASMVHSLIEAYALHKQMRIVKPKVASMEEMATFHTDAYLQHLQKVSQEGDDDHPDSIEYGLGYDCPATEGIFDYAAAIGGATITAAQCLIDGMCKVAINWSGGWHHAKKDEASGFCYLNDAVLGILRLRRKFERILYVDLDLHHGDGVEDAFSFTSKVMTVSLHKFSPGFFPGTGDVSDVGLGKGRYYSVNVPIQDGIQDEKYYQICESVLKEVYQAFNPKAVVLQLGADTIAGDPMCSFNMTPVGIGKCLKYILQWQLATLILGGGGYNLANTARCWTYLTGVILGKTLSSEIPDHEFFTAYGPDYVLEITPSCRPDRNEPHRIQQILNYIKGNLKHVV

Histone deacetylase 1 [8] = biological target: T2, Histone deacetylase 1; experiment: Inhibition of recombinant human HDAC1 using Cbz-(Ac)Lys-AMC as substrate at 10 uM preincubated for 90 mins followed by trypsin addition measured after 20 mins by fluorescence assay relative to control

T2 sequence (Q13547 whole entry): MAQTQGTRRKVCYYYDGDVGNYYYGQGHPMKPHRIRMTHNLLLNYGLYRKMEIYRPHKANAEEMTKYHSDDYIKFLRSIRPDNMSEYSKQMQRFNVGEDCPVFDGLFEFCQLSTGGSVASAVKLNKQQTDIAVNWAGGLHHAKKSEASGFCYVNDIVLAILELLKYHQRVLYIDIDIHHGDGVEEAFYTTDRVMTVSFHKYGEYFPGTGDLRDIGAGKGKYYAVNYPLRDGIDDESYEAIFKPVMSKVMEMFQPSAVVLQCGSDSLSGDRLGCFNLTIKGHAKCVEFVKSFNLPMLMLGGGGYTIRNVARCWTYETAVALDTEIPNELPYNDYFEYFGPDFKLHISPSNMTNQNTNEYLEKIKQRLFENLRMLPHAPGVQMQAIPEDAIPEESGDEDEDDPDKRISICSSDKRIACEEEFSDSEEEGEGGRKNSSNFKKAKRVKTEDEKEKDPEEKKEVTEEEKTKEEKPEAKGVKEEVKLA

SMILES | Activity (Schistosoma mansoni [1]) | IC50 [2] | Activity (Schistosoma mansoni [3]) | IC50 (Histone deacetylase 1 [4]) | viability at 24 h, 50 µM [5] | IC50 (Histone deacetylase 8 [6]) | IC50 (Histone deacetylase 8 [7]) | inhibition (Histone deacetylase 1 [8])
O=C(NO)c1ccc(F)c(NC(=O)c2ccccc2)c1 | 78.6% | 500 nM | 82% | 22300 nM | 81.8% | 178 nM | 318 nM | –
Cc1ccc(C(=O)NO)cc1NC1CCCCC1 | – | – | 84.3% | – | 70.2% | 600 nM | 104 nM | 49.5%
COc1ccc(C(=O)NO)cc1NC(=O)c1ccccc1Cl | 66.5% | 3100 nM | 89.5% | 9600 nM | 96.9% | 699 nM | 211 nM | –
COc1ccc(C(=O)NO)cc1S(=O)(=O)Nc1ccc(C)cc1 | 73.8% | 2400 nM | 77.7% | 20000 nM | 80.2% | 485 nM | 19.8 nM | –
O=C(NO)c1ccc(Cl)c(NC(=O)c2ccc(Cl)cc2Cl)c1 | 59.3% | 800 nM | 72.5% | 31600 nM | 70.4% | 191 nM | 1180 nM | –
COc1ccc(C(=O)NO)cc1NC(=O)Cc1ccccc1 | 82.8% | 5100 nM | 83.3% | 28900 nM | 88.7% | 183 nM | 512 nM | –
